ChEMBL document CHEMBL2176997, “Salicylanilide inhibitors of Toxoplasma gondii” (J Med Chem, 2012)
Values after ≈ are worked out from the molar mass of the structure shown. Active and inactive are the calls of the source. No cut-off for these calls is given here.

How the values were obtained:
[1] = tested on: Toxoplasma gondii; experiment: Antiapicomplexan activity against Toxoplasma gondii RH tachyzoites infected in HFF cells assessed as [3H]-uracil incorporation after 24 hrs by scintillation luminescence counter; assay type: functional
How it was run: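 Confluent HFF monolayers in IMDM-C (10% FBS) infected with 3,500 needle-released tachyzoites per well. Compounds from 10 mM DMSO stocks, diluted in medium (final DMSO ≤0.1%), were added 1 h after infection, with 0.1% DMSO as vehicle control. [3H]-uracil (25 µL of 0.1 mCi/mL) was added 24 h before harvest onto glass-fibre filters and counted by scintillation. Cultures were kept at 33°C or 37°C, 5% CO2.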

[2] = tested on: Toxoplasma gondii; experiment: Antiapicomplexan activity against Toxoplasma gondii THdhxgTRP tachyzoites harboring insertional mutation assessed as growth inhibition after 6 weeks; assay type: functional, organism-based
[3] = tested on: Toxoplasma gondii; experiment: Antiapicomplexan activity against Toxoplasma gondii TgGoatUS4 oocysts infected in HLA B07 transgenic mouse assessed as increase in survival at 25 to 100 mg/kg, po; assay type: functional, organism-based
How it was run: (§1)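 Female B7 mice (~25 g), 5 per group, given 100 ME49 or TgGoatUS4 oocysts by oral gavage, plus 100 mg/kg (2.5 mg/mL) or 25 mg/kg ([…]) of test compound as 1.0 mL oral-gavage suspension. Vehicle DMSO 1.0%/PEG 400 5.0%/0.5% CMC 94.0%. Infected untreated and drug-only groups included. Mice observed daily and day of death recorded. Impression smears examined for tachyzoites.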

[4] = tested on: Mus musculus; experiment: Toxicity in HLA B07 transgenic mouse assessed as survival at 25 to 100 mg/kg, po administered for 9 days measured after day 10; assay type: organism-based; parameters: dose 25-100 mg/kg, route oral; settings: in vivo, 216 h
[5] = tested on: HFF; experiment: Cytotoxicity against HFF cells assessed as survival by WST1 assay; assay type: cell-based; settings: human
How it was run: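 Confluent HFF cells were treated with compounds at the concentrations used in the challenge assays. On the final day WST-1 reagent was added, followed by 1 h incubation in the dark at 37°C and absorbance reading at 420 nm.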

[6] = tested on: Toxoplasma gondii; experiment: Antiapicomplexan activity against Toxoplasma gondii RH tachyzoites expressing yellow fluorescent protein infected in HFF cells after 72 hrs by fluorescence assay; assay type: functional, organism-based
How it was run: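 Confluent HFF monolayers in IMDM-C (10% FBS) infected with 3,500 RH-YFP tachyzoites per well. Compounds were added 1 h later from 10 mM DMSO stocks, final DMSO ≤0.1%. Pyrimethamine/sulfadiazine and 0.1% DMSO served as controls. After 72 h YFP fluorescence was read (ex 514, em 540 nm, bottom optics), giving MIC50/MIC90 ranges. Plates held at 33°C or 37°C, 5% CO2.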

[7] = tested on: Plasmodium falciparum; experiment: Selectivity ratio of IC50 for chloroquine-resistant Plasmodium falciparum TM91-C235 to IC50 for chloroquine-sensitive Plasmodium falciparum D6; assay type: functional
[8] = tested on: Plasmodium falciparum; experiment: Antiapicomplexan activity against chloroquine-resistant Plasmodium falciparum TM91-C235 assessed as growth inhibition after 72 hrs by MSF assay; assay type: functional, organism-based; settings: TM91-C235, 72 h
How it was run: (§2)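 P. falciparum D6 or TM91-C235, late-ring/early-trophozoite stage, cultured at 0.3% parasitemia and 2% hematocrit on predosed plates. Twelve two-fold dilutions spanned 0.5–10000 ng/ml final, in quadruplicate, with chloroquine control. Incubation 72 h at 37°C under 5% CO2/5% O2/90% N2. Lysis buffer with SYBR Green I (10x final) was added, then 24 h dark at room temperature. IC50 from fluorescence by sigmoidal variable-slope regression.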

[9] = tested on: Plasmodium falciparum; experiment: Antiapicomplexan activity against chloroquine-sensitive Plasmodium falciparum D6 assessed as growth inhibition after 72 hrs by MSF assay; assay type: functional, organism-based; settings: D6, 72 h; how it was run: as §2
[10] = tested on: Toxoplasma gondii; experiment: Antiapicomplexan activity against Toxoplasma gondii RH tachyzoites expressing yellow fluorescent protein infected in HFF cells assessed as parasite growth inhibition at 1 uM administered for 25 days followed by compound wash out; assay type: functional, organism-based
[11] = tested on: Toxoplasma gondii; experiment: Parasitostatic activity against Toxoplasma gondii RH tachyzoites expressing yellow fluorescent protein infected in HFF cells at 1 uM administered for 10 days followed by compound wash out measured on day 17; assay type: functional, organism-based
How it was run: (§3)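 RH-YFP tachyzoites grown in HFF cells were exposed to 1 µM compound under set schedules: 4 days of treatment then removal, or 10 days of treatment then removal. Parasite burden was followed over time as YFP fluorescence (excitation 514 nm, emission 540 nm, bottom read) and compared with untreated infected controls.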

[12] = tested on: Toxoplasma gondii; experiment: Parasitostatic activity against Toxoplasma gondii RH tachyzoites expressing yellow fluorescent protein infected in HFF cells at 1 uM administered for 4 days followed by compound wash out measured on day 11 relative to untreated control; assay type: functional, organism-based; how it was run: as §3
[13] = tested on: Toxoplasma gondii; experiment: Parasitocidal activity against Toxoplasma gondii RH tachyzoites expressing yellow fluorescent protein infected in HFF cells assessed as parasite growth inhibition at 1 uM administered for 25 days followed by compound wash out; assay type: functional, organism-based
How it was run: (§4)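 RH-YFP tachyzoites in HFF cells given compound at 1 μM under one of four regimens: 4 days then removal; 10 days then removal; refreshed at day 4 and removed at day 10; or maintained throughout. Parasite growth was followed as YFP fluorescence over time.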

[14] = tested on: Toxoplasma gondii; experiment: Parasitocidal activity against Toxoplasma gondii RH tachyzoites expressing yellow fluorescent protein infected in HFF cells at 1 uM administered for 10 days followed by compound wash out measured after 11 to 25 days; assay type: functional, organism-based; how it was run: as §4
[15] = tested on: Toxoplasma gondii; experiment: Parasitocidal activity against Toxoplasma gondii RH tachyzoites expressing yellow fluorescent protein infected in HFF cells at 1 uM administered for 4 days followed by compound refreshment on day 4 and compound wash out on day 10 measured after 11 to 25 days; assay type: functional, organism-based; how it was run: as §4
[16] = tested on: Toxoplasma gondii; experiment: Parasitocidal activity against Toxoplasma gondii RH tachyzoites expressing yellow fluorescent protein infected in HFF cells at 1 uM administered for 4 days followed by compound wash out measured after 11 to 25 days; assay type: functional, organism-based; how it was run: as §4
[17] = tested on: Toxoplasma gondii; experiment: Antiapicomplexan activity against Toxoplasma gondii ME49 oocysts infected in HLA B07 transgenic mouse assessed as increase in survival at 25 to 100 mg/kg, po; assay type: functional, organism-based; how it was run: as §1

SMILES | MIC50 [1] | MIC90 [1] | other results
COc1ccc(F)cc1C(=O)Nc1ccc([N+](=O)[O-])cc1F | > 1 µM | > 1 µM | –
CN(CC(=O)NN)C(=O)Oc1ccc(Cl)cc1C(=O)Nc1cc(C(F)(F)F)cc(C(F)(F)F)c1.Cl | 0.125 µM | 0.125 µM | growth inhibition (GI) [2]: Active; Activity [3]: Active; Activity [4]: Non-toxic; Activity [5]: > 1000 nM; IC50 [6]: 125 nM; IC90 [6]: 125 nM
CC(C)(C)c1cccc(NC(=O)c2cc(Cl)ccc2O)c1 | 0.008 µM (≈ 0.00243 µg/mL) | 0.016 µM (≈ 0.00486 µg/mL) | growth inhibition (GI) [2]: Active; Ratio IC50 [7]: 2; IC50 [8]: > 6500 nM; IC50 [9]: 3100 nM; growth inhibition (GI) [10]: Active; Activity [11]: inactive; Activity [12]: inactive; Activity [5]: > 1000 nM; IC50 [6]: 8 nM; IC90 [6]: 16 nM
O=C(Nc1cc(C(F)(F)F)cc(C(F)(F)F)c1)c1cc(Cl)ccc1O [IMD-0354] | 0.016 µM (≈ 0.00614 µg/mL) | 0.125 µM (≈ 0.048 µg/mL) | growth inhibition (GI) [2]: Active; IC50 [8]: 1300 nM; IC50 [9]: 1400 nM; Activity [13]: Active; Activity [14]: Active; Activity [15]: Active; Activity [16]: Active; Activity [5]: > 1000 nM; IC50 [6]: 16 nM; IC90 [6]: 125 nM
O=C(Nc1cc(F)cc(F)c1)c1cc(Cl)ccc1O | > 1 µM | > 1 µM | –
COc1ccc(NC(=O)c2cc(Cl)ccc2O)cc1OC | > 1 µM | > 1 µM | –
Cc1cc(C)cc(NC(=O)c2cc(Cl)ccc2O)c1 | > 1 µM | > 1 µM | –
C=Cc1cccc(NC(=O)c2cc(Cl)ccc2O)c1 | 0.25 µM (≈ 0.0684 µg/mL) | 0.75 µM (≈ 0.205 µg/mL) | –
O=C(Nc1ccc([N+](=O)[O-])cc1Cl)c1cc(Cl)ccc1O [NICLOSAMIDE] | 0.2 µM (≈ 0.0654 µg/mL) | 0.2 µM (≈ 0.0654 µg/mL) | –
O=C(Nc1cccc(Br)c1)c1cc(Cl)ccc1O | 0.5 µM (≈ 0.163 µg/mL) | 0.75 µM (≈ 0.245 µg/mL) | –
O=C(Nc1ccc([N+](=O)[O-])cc1Cl)c1cc(Cl)ccc1OC(=O)N1CCOCC1 | > 1 µM | > 1 µM | –
CN1CCN(C(=O)Oc2ccc(Cl)cc2C(=O)Nc2ccc([N+](=O)[O-])cc2Cl)CC1 | 0.5 µM (≈ 0.227 µg/mL) | 0.75 µM (≈ 0.34 µg/mL) | –
COc1ccc(C)c(NC(=O)c2cc(Cl)ccc2O)c1 | > 1 µM | > 1 µM | –
O=C(Nc1cccc(F)c1)c1cc(Cl)ccc1O | 0.5 µM (≈ 0.133 µg/mL) | 0.75 µM (≈ 0.199 µg/mL) | –
O=C(Oc1ccc(Cl)cc1C(=O)Nc1ccc([N+](=O)[O-])cc1Cl)c1ccccc1 | 0.061 µM (≈ 0.0263 µg/mL) | 0.125 µM (≈ 0.0539 µg/mL) | growth inhibition (GI) [2]: Active; IC50 [8]: 690 nM; IC50 [9]: 770 nM; Activity [13]: Active; Activity [14]: Active; Activity [15]: Active; Activity [16]: Active; Activity [5]: > 1000 nM; IC50 [6]: 61 nM; IC90 [6]: 125 nM
CCOc1cccc(NC(=O)c2cc(Cl)ccc2O)c1 | > 1 µM | > 1 µM | –
O=C(Nc1cc(Cl)cc(Cl)c1)c1cc(Cl)ccc1O | 0.25 µM (≈ 0.0791 µg/mL) | 0.25 µM (≈ 0.0791 µg/mL) | –
Cc1cccc(NC(=O)c2cc(Cl)ccc2O)c1 | > 1 µM | > 1 µM | –
N#Cc1cccc(NC(=O)c2cc(Cl)ccc2O)c1 | > 1 µM | > 1 µM | –
COc1ccc(NC(=O)c2cc(Cl)ccc2O)c(OC)c1OC | > 1 µM | > 1 µM | –
O=C(Nc1ccc2c(c1)OCCO2)c1cc(Cl)ccc1O | > 1 µM | > 1 µM | –

SMILES | MIC50 [1] | MIC90 [1] | other results
C#Cc1cccc(NC(=O)c2cc(Cl)ccc2O)c1 | > 1 µM | > 1 µM | –
O=C(Nc1ccc([N+](=O)[O-])cc1Cl)c1ccccc1O | > 1 µM | > 1 µM | –
CC(C)Oc1cccc(NC(=O)c2cc(Cl)ccc2O)c1 | > 1 µM | > 1 µM | –
C#Cc1cc(NC(=O)c2cc(Cl)ccc2O)ccc1F | > 1 µM | > 1 µM | –
COC(=O)[C@@H]1CCCN1C(=O)Oc1ccc(Cl)cc1C(=O)Nc1ccc([N+](=O)[O-])cc1Cl | > 1 µM | > 1 µM | –
O=C(Nc1cccc(Oc2ccccc2)c1)c1cc(Cl)ccc1O | > 1 µM | > 1 µM | –
CCc1cccc(NC(=O)c2cc(Cl)ccc2O)c1 | 0.25 µM (≈ 0.0689 µg/mL) | 0.5 µM (≈ 0.138 µg/mL) | –
O=C(Nc1cccc(Cl)c1)c1cc(I)cc(I)c1O | > 1 µM | > 1 µM | –
CCOc1cccc(NC(=O)c2cc(F)ccc2O)c1 | > 1 µM | > 1 µM | –
CN(CC(=O)NN)C(=O)Oc1ccc(Cl)cc1C(=O)Nc1ccc([N+](=O)[O-])cc1Cl.Cl | 0.016 µM | 0.125 µM | Activity [17]: Active; Activity [4]: Non-toxic; IC50 [8]: 2700 nM; Activity [14]: Active; Activity [15]: Active; Activity [5]: > 1000 nM; IC50 [6]: 16 nM; IC90 [6]: 125 nM
O=c1[nH]c(=O)c2nc[nH]c2[nH]1 | – | – | growth inhibition (GI) [2]: Active
O=C(Nc1ccc(Cl)cc1F)c1cc(Cl)ccc1O | > 1 µM | 0.5 µM (≈ 0.15 µg/mL) | –
COc1c(C)c2c(c(O)c1C/C=C(\C)CCC(=O)O)C(=O)OC2 | – | – | growth inhibition (GI) [2]: Active
COc1ccc(F)cc1C(=O)Nc1ccc([N+](=O)[O-])cc1Cl | > 1 µM | > 1 µM | –
Cc1ccc(O)c(C(=O)Nc2ccc([N+](=O)[O-])cc2Cl)c1 | 0.25 µM (≈ 0.0767 µg/mL) | 0.25 µM (≈ 0.0767 µg/mL) | –
N#Cc1ccc(Cl)c(NC(=O)c2cc(Cl)ccc2O)c1 | 0.5 µM (≈ 0.154 µg/mL) | 0.75 µM (≈ 0.23 µg/mL) | –
O=C(Nc1cccc(Cc2ccccc2)c1)c1cc(Cl)ccc1O | 0.75 µM (≈ 0.253 µg/mL) | 0.75 µM (≈ 0.253 µg/mL) | –
O=C(Nc1cccc(C(F)(F)F)c1)c1cc(Cl)ccc1O | 0.25 µM (≈ 0.0789 µg/mL) | 0.25 µM (≈ 0.0789 µg/mL) | –
Nc1ccc(NC(=O)c2cc(Cl)ccc2O)c(Cl)c1 | > 1 µM | > 1 µM | –
O=C(Nc1cccc(OC(C(F)(F)F)C(F)(F)F)c1)c1cc(Cl)ccc1O | > 1 µM | > 1 µM | –
